Laboratory results from ChEMBL document CHEMBL4513216, “Probing the Open Global Health Chemical Diversity Library for Multistage-Active Starting Points for Next-Generation Antimalarials” (ACS Infect Dis, 2020).

Assay: Toxicity liver stage against HepG2, at 10uM
Type: cell-based
Parameters: test concentration 10 uM, cell line HepG2-A16-CD81EGFP
Conditions: human, HepG2-A16-CD81EGFP cells; read-out: INHIBITION
In short: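 Uninfected HepG2-A16-CD81EGFP cells, 3 × 10^3 per well, 1536-well, plated on prespotted compound at 10 μM final, parasite-free screening media added to match infected plates; puromycin 10 μM positive, DMSO 0.5% negative; run in parallel with 48 h PbLuc assay at 37 °C, 5% CO2; viability by CellTiter-Glo luminescence, normalized to controls.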

Row | SMILES | cytotoxicity at 10 µM [%]
1 | N#Cc1c(-c2ccccc2)csc1N | 2.42
2 | c1ccc2c(c1)COC1(CCCC1)N2 | 10.4
3 | CCCN(CCC)CCNc1c(-c2ccccc2)c(=O)c1=O | -82.1
4 | CCCS(=O)(=O)N1CC(=O)N(Cc2cccc(OC)c2OC)CC(O)C1 (stereo unspecified) | -12.9
5 | Cc1cc(CN2CCC(CNS(=O)(=O)c3ccc(C)s3)CC2)c(C)o1 | 3.39
6 | Cc1ccccc1C(=O)N1CC2(COC(C)(C)OC2)C1 | 4.56
7 | COc1cccc(CN2C[C@H]3CCNCC[C@H]3S2(=O)=O)c1 | -8.81
8 | c1csc(CN2C[C@H]3CCC[C@@]3(COCC3CCOCC3)C2)n1 | -1.99
9 | CCn1nc(C)c2c1cnn2CC(=O)NC(C)c1cccc(OC)c1 (stereo unspecified) | 25.8
10 | CC(=O)N[C@@H]1CN(C(=O)CC2CC2)C[C@H]1O | -7.1
11 | CC(=O)N1CCC(c2cnc(-c3c(C)n[nH]c3C)cn2)CC1 | -17.1
12 | C[C@H](NC(=O)C1CC1)c1nc2cc(-c3ccc(F)cc3)ncn2n1 | -23
13 | CC(C)(C)C(=O)N1CCCC(c2ncncc2-c2ccncc2)C1 (stereo unspecified) | 4.03
14 | COCC(=O)N1CCC(c2cc3n(n2)[C@@H](C(F)(F)F)C[C@@H](C)N3)CC1 | -26.5
15 | CCC(=O)N1CCC(Cc2cc(Nc3ncccn3)ncn2)CC1 | -4.05
16 | O=C(c1ccc(Cl)cc1)N1CCn2c(nn(-c3ccncc3)c2=O)C1 | 27.5
17 | CN(C(=O)CSc1ncc[nH]1)c1ccccc1 | 11.1
18 | O=c1cc(CN(CCO)C2CC2)nc2ccc(Cl)cn12 | 14.7
19 | Cc1nc(NS(=O)(=O)c2cc(C)c(Br)cc2C)no1 | 5.42
20 | COCCCN1Cc2cccc(NC(=O)c3ccccc3Cl)c2C1 | -4.34
21 | Cc1ncc(CNC(CCO)C2CCCCC2)s1 (stereo unspecified) | -48.7
22 | O=C(c1ccccc1)N1CCN(C2CCc3ccc(F)cc32)CC1 (stereo unspecified) | 11.1
23 | COc1ccc(OC)c(C(=O)Nc2cccnc2-n2cncn2)c1 | -17

Row | SMILES | cytotoxicity at 10 µM [%]
24 | Cc1nc(-c2ccc(S(=O)(=O)N3CCSCC3)cc2)co1 | 5.18
25 | Cc1nc(CNc2cccc(Cl)c2Cl)cs1 | 11.4
26 | COCCOCCNC(=O)c1ccc(N2CCC(C)=N2)cc1 | 7.42
27 | N#Cc1cccc(-c2ncnn2CC2(O)CCCCC2)c1 | 8.83
28 | Cc1noc(CCCC(=O)N2CCCCC2CNS(C)(=O)=O)n1 (stereo unspecified) | -0.88
29 | Cn1cccc1CNCc1nnc2n1CCCC2C(F)(F)F (stereo unspecified) | -7.53
30 | CCOc1ccccc1NC(C)C(=O)N(C)Cc1cccc(F)c1 (stereo unspecified) | 12.1
31 | O=C(CCc1ccncc1)N1CCc2cc(Cl)cc(Cl)c2C1 | -24.3
32 | CC(C)(C)n1ncc2c1CCCC2NCc1ccsc1 (stereo unspecified) | 3.59
33 | O=C(COc1cccc2c1CCC2=O)NCc1ccccc1Cl | -3.46
34 | c1nc(N2CCOC(Cn3cncn3)C2)c2sccc2n1 (stereo unspecified) | 16.7
35 | Cc1cc2cc(CNC3CCN(S(C)(=O)=O)CC3)oc2cc1C | -0.779
36 | Cc1ncsc1CNCC(C)c1nc2ccccc2o1 (stereo unspecified) | 4.17
37 | CCN1CCN(c2ccc(C(=O)NC(C)CCOC)cc2)CC1 (stereo unspecified) | 8.7
38 | CCN1CCN(C(=O)NCc2cccc(-c3cnn(C)c3)c2)CC1 | -10
39 | Cc1ccccc1CS(=O)(=O)CC(=O)N(C)Cc1ccccc1 | 2.84
40 | COCc1nc(C(=O)N2CCN(Cc3cc(C)on3)CC2)cs1 | -15
41 | Cc1nc(C)c(CCNc2ccc(S(N)(=O)=O)cc2C#N)s1 | -62.2
42 | COc1cccc(CC2CCCN2CCCO)c1 (stereo unspecified) | -37.5
43 | CN(CC1CCN(CCO)CC1)CC(O)c1ccc(F)c(F)c1 (stereo unspecified) | -51.5
44 | CCc1noc(CN(CC(=O)N2CCCCC2)c2ccc(C)cc2)n1 | -3.24
45 | COc1ccc(CN(C)C(=O)CCC(=O)c2cccs2)c(OC)c1OC | -10.7
46 | Cc1cc(N2CCN(C(=O)c3cc(Cl)c[nH]3)CC2)nc(N)n1 | -6.28

Row | SMILES | cytotoxicity at 10 µM [%]
47 | N#CCSCCCN1CCCN(C(=O)c2ccccc2)CC1 | -3.74
48 | Cc1nc(CN2CCC23CCN(Cc2ccco2)CC3)cs1 | -114
49 | C[C@@H]1CN(C(=O)[C@H]2CCCO2)C[C@]12CCN(c1ccsc1)C2=O | -77.8
50 | O=C(c1ccncc1)N1CCc2ncnc(C3CCOC3)c2CC1 (stereo unspecified) | -73.2
51 | COCC(=O)N1CCO[C@H]2[C@H](OC)CC[C@@H]21 | 6.61
52 | c1ccc(C[C@H]2CN(Cc3nccs3)CC[C@H]2OCC2CC2)cc1 | 5.27
53 | O=C(CC1CC1)N1CCC2(CC1)CN(c1ncccn1)CCO2 | 1.49
54 | O=C(NCCn1cccc1)C(c1cccnc1)N1CCCC1 (stereo unspecified) | -54.5
55 | CCc1ccc(CN2CCN(c3ncc(Cl)cn3)CC2)nc1 | 8.45
56 | CC(C)[C@@H]1CN(Cc2ccsc2)C[C@H]1NS(=O)(=O)N(C)C | -23.5
57 | CNC(=O)C1CCN(c2nccc(CCC(F)(F)F)n2)C1 (stereo unspecified) | -11.4
58 | O=C(Nc1ccc2scnc2c1)N1CCN([C@H]2CCCC[C@@H]2O)CC1 | -53.6
59 | O=C(C1CCCC1)N1CCC(Nc2ccncn2)CC1 | -57.7
60 | CCn1c(C)nnc1SCCNC(=O)c1cnc(N(C)C)nc1C | 6.9
61 | CCOc1ncccc1Cn1cc(-c2ccc(CO)o2)nn1 | -1.91
62 | CC(C)c1nnsc1CN1CCc2[nH]nc(-c3ccc(Cl)cc3)c2C1 | -10.3
63 | CNc1ccnc(NCCC(=O)Nc2ccccc2OC)n1 | -1.62
64 | CCn1ncnc1CN(CCOC)Cc1ccc(C)cc1 | -40.2
65 | COc1ccccc1-n1cc(CN2CCN(C)[C@@H]3CS(=O)(=O)C[C@@H]32)cn1 | 14.5
66 | Cc1nn(C)cc1-c1ccnc(N(C)Cc2ccon2)n1 | -8.71
67 | CCCc1cc(CN(C)C2CCSCC2)n[nH]1 | -20.6
68 | CC(C)[C@@H]1CN(C(=O)C2(c3ccccc3)CC2)C[C@H]1C(=O)O | 3.61
69 | CCCC(=O)Nc1cc2c(cc1OC)NC(=O)CC2c1ccc(CC)o1 (stereo unspecified) | 2.01

Row | SMILES | cytotoxicity at 10 µM [%]
70 | CN1CCN(CCC(F)(F)C(F)F)CC12CCNC(=O)CC2 (stereo unspecified) | -39.7
71 | CCOCCn1c(=O)n(Cc2ccccc2F)c2cc(C(=O)O)cnc21 | -6.46
72 | CSCCNC(=O)c1coc(COc2ccc(F)cc2)n1 | 1.75
73 | CN(C)S(=O)(=O)N1CCCC(CCC(=O)Nc2ccc(Cl)cc2)C1 (stereo unspecified) | -12.5
74 | Cc1nc(C)c(C(=O)N2CCc3[nH]nc(COc4ccccc4)c3C2)s1 | -3.09
75 | CN1CC(c2ccccc2)CC2(CCN(Cc3ncc[nH]3)CC2)C1 (stereo unspecified) | -1.21
76 | Cn1c(CN2CCOCC2)nnc1C1CCN(C(=O)C2CCCC2)CC1 | -17.8
77 | CNC(=O)c1ccc(C2CN(C(=O)c3cncs3)CCO2)nc1 (stereo unspecified) | -2.7
78 | c1ccc(Oc2ccc(CNCC3CNc4ccnn4C3)cn2)cc1 (stereo unspecified) | -15.6
79 | Clc1cccc(-c2nc(CNC3CCc4ncnn4C3)co2)c1 (stereo unspecified) | 2.56
80 | Cc1nnc2n1CCN(C(=O)c1cc(C)n(-c3cccnc3)c1C)C2 | -6.63
81 | Cc1ccc(NC2CCN(C(=O)Cc3cccs3)CC2)nn1 | -6.8
82 | Cc1noc(CN(Cc2cccs2)C2CCS(=O)(=O)C2)n1 (stereo unspecified) | -3.21
83 | Cc1nn(C)c(N(C)C)c1CNCCC(=O)NC1CCCCC1 | -13.4
84 | Cc1nc(CNCc2c(C(C)C)nn(C)c2N2CCOCC2)cs1 | -2.51
85 | O=C(c1ccccc1OC1CCCC1)N1CCCC(n2cncn2)C1 (stereo unspecified) | -0.0581
86 | COCc1ccccc1C(=O)N(C)Cc1ncc(C)c(OC)c1C | -7.55
87 | Cc1noc(C)c1CNC(=O)c1ccc(NC2CC2)nc1 | -3.91
88 | CC(C)OCCC(=O)N(C)CCCc1cc(-c2ccccc2)no1 | -15.3
89 | CC(=O)N(Cc1ncc(C(C)C)o1)C1CCN(CCn2cccn2)C1 (stereo unspecified) | -4.89
90 | Cc1ccccc1CNC(=O)CN1CCN(Cc2nccn2C)CC1 | -5.75
91 | Cc1noc(CN2CCC(c3ccnn3CCO)CC2)n1 | -9.62
92 | Cn1c(CN2CCCC2c2noc(C3CC3)n2)cc(=O)n(C)c1=O (stereo unspecified) | 4.04

Row | SMILES | cytotoxicity at 10 µM [%]
93 | Cc1cnn(CC2CCCCN2C(=O)CN(C)C2CC2)c1 (stereo unspecified) | -1.23
94 | CNS(=O)(=O)c1cccc(CNC(=O)c2c(C)oc(C)c2C)c1 | -1.3
95 | CN(C)[C@@H]1CN(Cc2ccccc2O)C[C@H]1c1cn(C)c2ccccc12 | 6.6
96 | Cc1nn(CCC#N)c(C)c1CCC(=O)N(C)C | -7.33
97 | Cc1nc2c(c(NC(C)C)n1)CCN(Cc1cccnc1)CC2 | 6.4
98 | O=C(c1ccccc1-c1ccccc1)N1C[C@@H]2CNC[C@]2(C(=O)O)C1 | -0.265
99 | Cc1cccc(CN2CCc3[nH]nc(C(=O)N4CCNC(=O)C4)c3C2)n1 | 18.2
100 | Cc1n[nH]cc1CNC1CCN(c2ccccc2)CC1 | -52.2
101 | CC[C@@H]1N(CC2CCOCC2)CCC[C@]12CCC(=O)N2 | 18.1
102 | Cc1ccc(C(=O)N2CCC3(CC2)CN(c2ccccn2)CCO3)cc1 | -75.4
103 | O=C(NC1CC2(CCN(CCO)CC2)c2ccccc21)c1ccncc1 (stereo unspecified) | -9.54
104 | Cn1cc(CN2CCCC3(CCN(C(=O)c4cnccn4)C3)C2)cn1 (stereo unspecified) | -69.6
105 | CN(C)CCN1C(=O)CC[C@@H]2[C@H]1CCN2Cc1cccc(C#N)c1 | -89.1
106 | c1ccc(O[C@H]2CO[C@@]3(CCCN(Cc4nccs4)C3)C2)nc1 | -71.3
107 | O=C(c1ccco1)N1C[C@H]2CCCN(CC3CCOCC3)[C@H]2C1 | -0.285
108 | Cc1nc(C2(O)CCCNCC2)sc1CCOc1ccccc1 (stereo unspecified) | -28.5
109 | Cc1cccc(N2CC[C@@H]3CN(C(=O)c4ccco4)CCO[C@@H]3C2)n1 | 10.5
110 | O=C(c1ccccc1)N1C[C@@H]2CCCO[C@@H]2[C@H](N2CCOCC2)C1 | -8.81
111 | CCN1CCc2c(sc3c2C(=O)NC(C=Cc2ccco2)N3)C1 (stereo unspecified) | -1.07
